From PubChem BioAssay
Active and inactive are the calls of the source.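 How the source made its calls, unless noted: active means inhibition above 20% together with a positive visual image hit; inconclusive means visual image hit but inhibition not above 20%; inactive means no visual image hit.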

How the values were obtained:
[1] = inhibitors of TNFa-induced NFkB p65 translocation, primary screen, imaging, HUVEC, MLSMR starter and 10KST1 sets (AID 438); conditions: HUVEC TNFa-induced p65 nuclear translocation; cell count: measured here: nuclei count (cytotoxicity indicator), at 2.08 µM; inhibition: at 2 µM, stronger effect = higher value, 0% TNFa-plus-vehicle, 100% no-TNFa wells;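 further: compound added about 3h40 before a 20 min TNFalpha stimulation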;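 on inhibition: signal is the nuclear over cytoplasmic p65 intensity ratio per well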
[2] = reduction of polyQ htt aggregates in cells – imaging, exon1htt(103Q)mCFP cells, high-content imaging, primary screen (AID 483;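 active means visual image review flags a hit and inhibition of aggregation exceeds 20%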;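 further: compound exposure lasted 3 days before fixation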;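 on nuclei count: percent of the per-plate median nuclei count of sample wells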); conditions: exon1htt(103Q)mCFP cell line, aggregate imaging, at 2 µM; inhibition of aggregation: stronger effect = higher value; nuclei count: measured here: cell count, toxicity
[3] = endothelial E-selectin expression blockers – imaging, HUVEC, immunofluorescence, MLSMR starter and 10KST1 sets, primary screen (AID 487;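 active means visually confirmed hit in the image check and inhibition above 20%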;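 on inhibition: signal is fraction of cell area covered by stained E-selectin grains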;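 on nuclei count: 100% = median nuclei count of all wells on the same plate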); conditions: HUVEC TNFalpha-induced E-selectin immunofluorescence imaging, at 2 µM; inhibition: stronger effect = higher value; nuclei count: measured here: cell number, toxicity
[4] = target: Voltage-gated potassium channel subunit beta-2 (Rattus norvegicus) (UniProt P62483); assay: inhibitors of rat Kvbeta2 reductase activity – biochemical, NADPH fluorescence, primary screen (AID 622;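 active means fluorescence slope higher than the sample average by over 3 SD, cut at about -0.22 in these data, passing the limit was not always enough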;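 further: slope of raw intensity against log time taken from 70 to 1610 s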); conditions: recombinant KvBeta, 4-cyanobenzaldehyde reduction, at 10 µM, stronger effect = higher value
[5] = target: Voltage-gated potassium channel subunit beta-2 (Rattus norvegicus) (UniProt P62483); assay: enhancers of rat Kvbeta2 NADPH turnover – biochemical, NADPH fluorescence, primary screen (AID 623;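 active means NADPH fluorescence slope more negative than the mean of all samples by about 3 SD, 99.7% confidence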;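 further: fluorescence intensity change per second fitted from 20 to 320 s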); conditions: Recombinant KvBeta, NADPH fluorescence decrease slope, 10 min; at 10 µM; stronger effect = lower value
[6] = target: Muscarinic acetylcholine receptor M4 (Homo sapiens) (UniProt P08173); assay: M4-linked GIRK flux change, two-sided – cell-based, HEK293 M4/GIRK, thallium flux, BTC-AM, M4 allosteric agonist project, primary screen (AID 625;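 active means fluorescence slope after compound addition differing from the mean of all tested samples at 99.7% confidence, mostly higher but some lower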;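 further: thallium influx through GIRK channels coupled to M4 in HEK293 cells with BTC-AM dye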); conditions: at 10 µM, actives lie on both sides
Outline: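 Material – HEK293 cells with M4 receptor and GIRK channels · Buffer or medium – pH 7.3 thallium assay buffer · Doses – one dose, 10 µM final · Timing – cells overnight at 37 °C, BTC-AM loading 1 h, reads 2 min total · Measured by – kinetic fluorescence with BTC-AM dye · Controls – carbachol and DMSO controls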

[7] = blockers of RIG-like receptor reporter activation – cell-based, Sendai virus stimulus, luciferase, 10K MLSCN set, TLR/RLR signaling modifier project, primary screen (AID 602276;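 active means inhibition at or above 50% at 10 µM; inactive means inhibition below 50%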;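 further: firefly luciferase from ISG56 promoter only with Renilla not read in this screen; 0% = Sendai virus plus DMSO and 100% = medium plus DMSO without virus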); conditions: HEK293 RL24 IRF3 luciferase reporter, at 10 µM, stronger effect = higher value
[8] = TLR3 IRF3 reporter activation blockers – cell-based, poly I:C stimulus, luciferase, 10K MLSCN set, primary screen (AID 602277;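 active means inhibition of the reporter signal at or above 50%; inactive means inhibition below 50%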); conditions: HEK293-TLR3 RL24 IRF3 luciferase reporter, at 10 µM, stronger effect = higher value

Chain of Muscarinic acetylcholine receptor M4 (Homo sapiens) (P08173 whole entry, looked up): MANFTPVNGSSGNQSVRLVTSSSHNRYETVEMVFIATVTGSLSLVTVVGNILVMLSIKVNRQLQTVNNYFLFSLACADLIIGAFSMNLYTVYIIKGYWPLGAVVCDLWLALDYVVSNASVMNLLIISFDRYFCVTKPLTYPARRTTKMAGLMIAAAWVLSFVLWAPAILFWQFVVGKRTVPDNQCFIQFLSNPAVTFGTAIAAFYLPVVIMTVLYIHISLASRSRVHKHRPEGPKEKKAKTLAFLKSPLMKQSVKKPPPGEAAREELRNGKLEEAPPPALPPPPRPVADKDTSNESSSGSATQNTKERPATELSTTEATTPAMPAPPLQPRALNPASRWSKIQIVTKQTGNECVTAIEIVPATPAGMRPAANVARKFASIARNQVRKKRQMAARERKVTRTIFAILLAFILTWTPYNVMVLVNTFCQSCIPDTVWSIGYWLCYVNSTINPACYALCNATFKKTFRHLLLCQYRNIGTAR
Chain of Voltage-gated potassium channel subunit beta-2 (Rattus norvegicus) (P62483 whole entry, looked up): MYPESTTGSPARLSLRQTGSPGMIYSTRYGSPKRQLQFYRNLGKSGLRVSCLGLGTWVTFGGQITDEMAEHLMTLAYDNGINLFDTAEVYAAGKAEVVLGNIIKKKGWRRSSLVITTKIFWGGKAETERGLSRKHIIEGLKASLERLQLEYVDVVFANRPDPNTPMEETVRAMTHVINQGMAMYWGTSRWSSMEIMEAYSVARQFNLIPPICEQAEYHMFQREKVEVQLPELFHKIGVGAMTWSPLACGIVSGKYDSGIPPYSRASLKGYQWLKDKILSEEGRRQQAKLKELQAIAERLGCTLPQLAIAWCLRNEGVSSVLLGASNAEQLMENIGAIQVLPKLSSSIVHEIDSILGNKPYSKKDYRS

SMILES	cell count [1]	inhibition [1]	inhibition of aggregation [2]	nuclei count [2]	inhibition [3]	nuclei count [3]	fluorescence slope [4]	NADPH fluorescence slope [5]	fluorescence slope [6]	inhibition [7]	inhibition [8]
CCC(=O)N1CCc2cc(S(=O)(=O)CCC(=O)Nc3ccc(C)c(F)c3)ccc21	565	2.7% (inactive)	-3% (inactive)	111%	-119% (inactive)	136%	-0.504 (inactive)	0.000146 (inactive)	0.00659 (inactive)	8.99% (inactive)	14.5% (inactive)
CCOC(=O)c1ccc(NS(=O)(=O)c2ccc(SC)cc2)cc1	643	-9% (inactive)	4.8% (inactive)	89%	-21.6% (inactive)	88.3%	-0.48 (inactive)	-4.9e-05 (inactive)	0.00382 (inactive)	13.8% (inactive)	16.1% (inactive)
COc1ccc(N2C(=O)C(Cl)=C(Nc3c(C)n(C)n(-c4ccccc4)c3=O)C2=O)cc1	607	-22.9% (inactive)	-20.7% (inactive)	95.1%	-23.5% (inactive)	102%	-0.449 (inactive)	3.3e-05 (inactive)	0.00622 (inactive)	7.07% (inactive)	12.3% (inactive)
O=C(CCN1CCOCC1)Nc1cccc(Br)c1	354	-5.1% (inactive)	-9.3% (inactive)	134%	-70.3% (inactive)	125%	-0.409 (inactive)	9.1e-05 (inactive)	0.00691 (inactive)	16.1% (inactive)	15.9% (inactive)
Cc1cccc2cc(CN(Cc3nnnn3Cc3ccccc3)C3CCCC3)c(=O)[nH]c12	561	-9% (inactive)	-39.5% (inactive)	76.4%	-35.7% (inactive)	111%	-0.483 (inactive)	-0.00011 (inactive)	0.00509 (inactive)	14.3% (inactive)	15% (inactive)
Cc1ccc(Cn2nnc3c(=O)[nH]c(C4CCN(S(=O)(=O)c5ccc(F)cc5)CC4)nc32)cc1	436	9.4% (inactive)	11.5% (inactive)	107%		153%	-0.584 (inactive)	1.2e-05 (inactive)	0.00687 (inactive)	0.788% (inactive)	-11.3% (inactive)
Cc1c(C(=O)O)sc2ncn(C)c(=O)c12	745	2.8% (inactive)	-9% (inactive)	116%	21% (inactive)	106%	-0.553 (inactive)	-2.2e-05 (inactive)	0.00525 (inactive)	2.12% (inactive)	-1.59% (inactive)
COc1cccc(NC(=O)CSc2nnc(-c3cccs3)n2C)c1	576	-8.5% (inactive)	19.8% (inactive)	65.7%	-65.4% (inactive)	95.9%	-0.278 (inactive)	-5e-05 (inactive)	0.00909 (inactive)	8.77% (inactive)	6.56% (inactive)
CCOC(=O)C1=C(C)N(C)C(C)=C(C(=O)OCC)C1c1cccnc1	366	-5.2% (inactive)	-14.4% (inactive)	93.8%	-55.9% (inactive)	115%	-0.5 (inactive)	-2.2e-05 (inactive)	0.00631 (inactive)	-2.74% (inactive)	6.76% (inactive)
CCN(c1ccc(OC)cc1)S(=O)(=O)c1ccc2c(c1)CCN2C(=O)CCC(=O)O	625	8.3% (inactive)	-38.2% (inactive)	92.1%	-35.6% (inactive)	115%	-0.454 (inactive)	2.3e-05 (inactive)	0.00631 (inactive)	14.1% (inactive)	20.9% (inactive)
c1ccc(-c2cc(-c3nc(-c4ccccn4)no3)c3ccccc3n2)cc1	469	7.6% (inactive)	-4.3% (inactive)	101%	-171% (inactive)	140%	-0.265 (inactive)	-8.8e-06 (inactive)	0.0088 (inactive)	0.406% (inactive)	-37.7% (inactive)
